Data published in ChEMBL document CHEMBL1155135, “Effect of Lamivudine on the plasma and intracellular pharmacokinetics of apricitabine, a novel nucleoside reverse transcriptase inhibitor, in healthy volunteers” (Antimicrob Agents Chemother, 2007).

Key:
Homo sapiens [1] = assay: AUC (0 to 12 hrs) in healthy human PBMC assessed as intracellular lamivudine triphosphate level per 10^6 cells at 300 mg, po administered once daily for 4 days; conditions: in vivo
Homo sapiens [2] = assay: Cmin in healthy human PBMC assessed as intracellular apricitabine triphosphate level per 10^6 cells at 300 mg, po once daily coadministered with 600 mg, po apricitabine twice daily for 4 days; assay type: ADME, organism-based; conditions: in vivo, 96 h
Homo sapiens [3] = assay: Tmax in healthy human PBMC assessed as intracellular apricitabine triphosphate level at 300 mg, po administered once daily for 4 days; assay type: ADME, organism-based; conditions: in vivo, 96 h, in the assay text read “lamivudine” for “apricitabine”
Method in brief: (§1)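 PBMC were isolated from triplicate day-4 blood samples taken 2, 4, 8, 12 and 24 h after the morning dose, then extracted in 70/30 methanol-Tris-HCl pH 7.4. Triphosphates were separated by anion-exchange SPE with KCl washes, eluted with 500 mM KCl, and dephosphorylated with alkaline phosphatase at 37°C. Quantitation used HPLC-MS/MS with a labelled triphosphate internal standard; LLOQ 0.0592 pmol/10^6 cells. Cmax/Tmax were read by inspection; t1/2 = ln2/λz.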

Homo sapiens [4] = assay: Cmax in healthy human PBMC assessed as intracellular lamivudine triphosphate level per 10^6 cells at 300 mg, po administered once daily for 4 days; conditions: in vivo, 96 h
Homo sapiens [5] = assay: Cmin in healthy human PBMC assessed as intracellular lamivudine triphosphate level per 10^6 cells at 300 mg, po administered once daily for 4 days; conditions: in vivo, 96 h
Homo sapiens [6] = assay: AUC (0 to 12 hrs) in healthy human PBMC assessed as intracellular lamivudine triphosphate level per 10^6 cells at 300 mg, po once daily coadministered with 600 mg, po apricitabine twice daily for 4 days; conditions: in vivo
[7] = Tmax in healthy human at 300 mg, po once daily coadministered with 600 mg, po apricitabine twice daily for 4 days; assay type: ADME, organism-based; conditions: in vivo
Method in brief: (§2)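 Healthy volunteers took each regimen in random order for 4 days, with washouts of at least 7 days. The day-4 morning dose followed a fast of at least 10 h. Plasma was drawn predose and 0.5–36 h after dosing, and urine was collected to 36 h; both were assayed by validated HPLC. Cmax/Tmax were read from the curves. CLT/F = dose/AUC, CLR = 24-h urinary amount/AUC0-24, Vz/F = dose/(λz·AUC), t1/2 = ln2/λz.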

[8] = Cmax in healthy human at 300 mg, po administered once daily for 4 days; assay type: ADME, organism-based; design: dose 300 mg, route oral; conditions: in vivo
Method in brief: as §2

[9] = AUC (0 to 24 hrs) in healthy human at 300 mg, po administered once daily for 4 days; assay type: ADME, organism-based; design: dose 300 mg, time < 24 hr, route oral; conditions: plasma
Method in brief: as §2

[10] = Tmax in healthy human at 300 mg, po administered once daily for 4 days; assay type: ADME, organism-based; conditions: in vivo
Method in brief: as §2

[11] = Cmax in healthy human at 300 mg, po once daily coadministered with 600 mg, po apricitabine twice daily for 4 days; assay type: ADME, organism-based; design: dose 300 mg, route oral; conditions: in vivo
Method in brief: as §2

Homo sapiens [12] = assay: Cmax in healthy human PBMC assessed as intracellular apricitabine triphosphate level per 10^6 cells at 300 mg, po once daily coadministered with 600 mg, po apricitabine twice daily for 4 days; assay type: ADME, organism-based, Blood; design: dose 300 mg, route oral; conditions: in vivo, 96 h
Method in brief: as §1

Homo sapiens [13] = assay: Tmax in healthy human PBMC assessed as intracellular apricitabine triphosphate level at 300 mg, po once daily coadministered with 600 mg, po apricitabine twice daily for 4 days; assay type: ADME, organism-based; conditions: in vivo, 96 h
Method in brief: as §1

[14] = AUC (0 to 24 hrs) in healthy human at 300 mg, po once daily coadministered with 600 mg, po apricitabine twice daily for 4 days; assay type: ADME, organism-based; design: time < 24 hr, dose 300 mg, route oral; conditions: plasma
Method in brief: as §2

[15] = Renal clearance in healthy human at 600 mg, po administered twice daily for 4 days; assay type: ADME, organism-based, Kidney; conditions: in vivo, read-out: CL_renal (converted)
Method in brief: as §2

[16] = Apparent total oral clearance in healthy human at 600 mg, po administered twice daily for 4 days; assay type: ADME, organism-based; conditions: in vivo
Method in brief: as §2

[17] = Cmax in healthy human at 600 mg, po twice daily coadministered with 300 mg, po Lamivudine once daily for 4 days; assay type: ADME, organism-based; design: dose 600 mg, route oral; conditions: in vivo
Method in brief: as §2

Homo sapiens [18] = assay: Tmax in healthy human PBMC assessed as intracellular apricitabine triphosphate level at 600 mg, po twice daily coadministered with 300 mg, po Lamivudine once daily for 4 days; assay type: ADME, organism-based; conditions: in vivo, 96 h
Method in brief: as §1

[19] = Tmax in healthy human at 600 mg, po administered twice daily for 4 days; assay type: ADME, organism-based; conditions: in vivo
Method in brief: as §2

Homo sapiens [20] = assay: Cmin in healthy human PBMC assessed as intracellular apricitabine triphosphate level per 10^6 cells at 600 mg, po twice daily coadministered with 300 mg, po Lamivudine once daily for 4 days; assay type: ADME, organism-based; conditions: in vivo, 96 h
Homo sapiens [21] = assay: Ratio of Cmax to Cmin in healthy human PBMC assessed as intracellular apricitabine triphosphate level per 10^6 cells at 600 mg, po administered twice daily for 4 days; assay type: ADME, organism-based; conditions: in vivo, 96 h
[22] = AUC (0 to 24 hrs) in healthy human at 600 mg, po twice daily coadministered with 300 mg, po Lamivudine once daily for 4 days; assay type: ADME, organism-based; design: dose 600 mg, time < 24 hr, route oral; conditions: plasma
Method in brief: as §2

Homo sapiens [23] = assay: Apparent total oral clearance in healthy human at 600 mg, po twice daily coadministered with 300 mg, po Lamivudine once daily for 4 days; assay type: ADME, organism-based; conditions: in vivo, 96 h
Method in brief: as §2

Homo sapiens [24] = assay: Half life in healthy human PBMC assessed as intracellular apricitabine triphosphate level per 10^6 cells at 600 mg, po administered twice daily for 4 days; assay type: ADME, organism-based; conditions: in vivo, 96 h
Method in brief: as §1

Homo sapiens [25] = assay: Cmax in healthy human PBMC assessed as intracellular apricitabine triphosphate level per 10^6 cells at 600 mg, po twice daily coadministered with 300 mg, po Lamivudine once daily for 4 days; assay type: ADME, organism-based, Blood; design: dose 600 mg, route oral; conditions: in vivo, 96 h
Method in brief: as §1

Homo sapiens [26] = assay: Cmin in healthy human PBMC assessed as intracellular apricitabine triphosphate level per 10^6 cells at 600 mg, po administered twice daily for 4 days; assay type: ADME, organism-based; conditions: in vivo, 96 h
[27] = AUC (0 to 24 hrs) in healthy human at 600 mg, po administered twice daily for 4 days; assay type: ADME, organism-based; design: dose 600 mg, time < 24 hr, route oral; conditions: plasma
Method in brief: as §2

Homo sapiens [28] = assay: Volume of distribution at steady state in healthy human at 600 mg, po twice daily coadministered with 300 mg, po Lamivudine once daily for 4 days; assay type: ADME, organism-based; conditions: in vivo, 96 h
Method in brief: as §2

[29] = Apparent terminal half life in healthy human at 600 mg, po administered twice daily for 4 days; assay type: ADME, organism-based; conditions: in vivo
Method in brief: as §2

Homo sapiens [30] = assay: Cmax in healthy human PBMC assessed as intracellular apricitabine triphosphate level per 10^6 cells at 600 mg, po administered twice daily for 4 days; assay type: ADME, organism-based, Blood; design: dose 600 mg, route oral; conditions: in vivo, 96 h
Method in brief: as §1

Homo sapiens [31] = assay: AUC (0 to 12 hrs) in healthy human PBMC assessed as intracellular apricitabine triphosphate level per 10^6 cells at 600 mg, po twice daily coadministered with 300 mg, po Lamivudine once daily for 4 days; assay type: ADME, organism-based; design: time < 12 hr, dose 600 mg, route oral; conditions: in vivo
Method in brief: as §1

[32] = Tmax in healthy human at 600 mg, po twice daily coadministered with 300 mg, po Lamivudine once daily for 4 days; assay type: ADME, organism-based; conditions: in vivo
Method in brief: as §2

Homo sapiens [33] = assay: Half life in healthy human PBMC assessed as intracellular apricitabine triphosphate level per 10^6 cells at 600 mg, po twice daily coadministered with 300 mg, po Lamivudine once daily for 4 days; assay type: ADME, organism-based; conditions: in vivo, 96 h
Method in brief: as §1

Homo sapiens [34] = assay: Tmax in healthy human PBMC assessed as intracellular apricitabine triphosphate level at 600 mg, po administered twice daily for 4 days; assay type: ADME, organism-based; conditions: in vivo, 96 h
Method in brief: as §1

[35] = Cmax in healthy human at 600 mg, po administered twice daily for 4 days; assay type: ADME, organism-based; design: dose 600 mg, route oral; conditions: in vivo
Method in brief: as §2

[36] = Apparent terminal half life in healthy human at 600 mg, po twice daily coadministered with 300 mg, po Lamivudine once daily for 4 days; assay type: ADME, organism-based; conditions: in vivo
Method in brief: as §2

Homo sapiens [37] = assay: AUC (0 to 12 hrs) in healthy human PBMC assessed as intracellular apricitabine triphosphate level per 10^6 cells at 600 mg, po administered twice daily for 4 days; assay type: ADME, organism-based; design: dose 600 mg, time < 12 hr, route oral; conditions: in vivo
Method in brief: as §1

Homo sapiens [38] = assay: Volume of distribution at steady state in healthy human at 600 mg, po administered twice daily for 4 days; assay type: ADME, organism-based; conditions: in vivo, 96 h
Method in brief: as §2

Homo sapiens [39] = assay: Ratio of Cmax to Cmin in healthy human PBMC assessed as intracellular apricitabine triphosphate level per 10^6 cells at 600 mg, po twice daily coadministered with 300 mg, po Lamivudine once daily for 4 days; assay type: ADME, organism-based; conditions: in vivo, 96 h
Homo sapiens [40] = assay: Renal clearance in healthy human at 600 mg, po twice daily coadministered with 300 mg, po Lamivudine once daily for 4 days; assay type: ADME, organism-based, Kidney; conditions: in vivo, 96 h
Method in brief: as §2

An AUC (Homo sapiens [1]) of 154 pmol·h/10^6 cells, a Cmin_PBMC (Homo sapiens [2]) of 4.52 pmol/10^6cells and a Tmax (Homo sapiens [3]) of 4.76 h were found for `Nc1ccn([C@@H]2CS[C@H](CO)O2)c(=O)n1` [LAMIVUDINE] in this work. The Cmax (Homo sapiens [4]) was 9.83 pmol/10^6cells, the Cmin_PBMC (Homo sapiens [5]) was 4.35 pmol/10^6cells and the AUC (Homo sapiens [6]) was 161 pmol·h/10^6 cells. It also gave a Tmax [7] of 1.02 h, a Cmax [8] of 3980 ng/mL and an AUC at 24 h [9] of 15700 ng·h/mL. It also gave a Tmax [10] of 1 h, a Cmax [11] of 3810 ng/mL and a Cmax (Homo sapiens [12]) of 9.91 pmol/10^6cells. It also gave a Tmax (Homo sapiens [13]) of 3.9 h and an AUC at 24 h [14] of 15500 ng·h/mL.

A CL renal at 96 h [15] of 192 mL/min, a CL/F [16] of 283 mL/min and a Cmax [17] of 7110 ng/mL were found for `Nc1ccn([C@H]2CO[C@@H](CO)S2)c(=O)n1` [APRICITABINE] in this work. It also gave a Tmax (Homo sapiens [18]) of 3.14 h, a Tmax [19] of 1.76 h and a Cmin_PBMC (Homo sapiens [20]) of 0.078 pmol/10^6cells. For the same molecule, the Ratio (Homo sapiens [21]) was 3.28, the AUC at 24 h [22] was 65600 ng·h/mL and the CL/F (Homo sapiens [23]) was 18.3 L/h. The t1/2 (Homo sapiens [24]) was 6.22 h, the Cmax (Homo sapiens [25]) was 0.257 pmol/10^6cells and the Cmin_PBMC (Homo sapiens [26]) was 0.6 pmol/10^6cells. For the same molecule, the AUC at 24 h [27] was 70900 ng·h/mL, the Vdss (Homo sapiens [28]) was 67.9 L and the half-life [29] was 163 min. It also gave a Cmax (Homo sapiens [30]) of 1.66 pmol/10^6cells, an AUC (Homo sapiens [31]) of 1.98 pmol·h/10^6 cells and a Tmax [32] of 1.55 h. It also gave a t1/2 (Homo sapiens [33]) of 5.06 h, a Tmax (Homo sapiens [34]) of 3.52 h and a Cmax [35] of 7430 ng/mL. For the same molecule, the half-life [36] was 156 min, the AUC (Homo sapiens [37]) was 13.3 pmol·h/10^6 cells and the Vdss (Homo sapiens [38]) was 67.7 L. For the same molecule, the Ratio (Homo sapiens [39]) was 3.54 and the CL renal (Homo sapiens [40]) was 12.2 L/h.
